Tests used:
[1] = system: 25TAG (5′-FAM, 3′-TAMRA) (DNA, G4) TAGGGTTAGGGTTAGGGTTAGGGTT; assay: fluorescence melting; settings: 100 mM KCl; 10 mM LiAsO2Me2, pH 7.2; 0.4 μM compound, 0.2 μM DNA
[2] = system: T98G cells (multidrug-resistant glioblastoma); assay: Cytotoxicity assay; format: cell-based; settings: Homo sapiens, 96 h, read-out: GI50, T98G
Summary of the method: (§1)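 Adherent cells grown in MEM GlutaMAX with 10 % FBS, 1 % penicillin/streptomycin and 1 % non-essential amino acids at 37 °C, 5 % CO₂, passaged with TrypLE. Cells were plated at 0.125×10⁵ cells mL⁻¹ and test compound in DMSO was added after 4 h ([…], 0.5 % v/v DMSO). After 96 h, CellTiter-Glo luminescence was read and viability expressed relative to the DMSO control. Each condition was run at least three times, with two technical replicates per plate.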

[3] = system: A549 cells (cisplatin-resistant non-small-cell lung carcinoma); assay: Cytotoxicity assay; format: cell-based, human; settings: for GI50: Homo sapiens, A549, 96 h, read-out: GI50, A549
Summary of the method: as §1

[4] = system: MRC-5 cells (noncancerous lung fibroblast); assay: Cytotoxicity assay; format: cell-based; settings: Homo sapiens, MRC5, 96 h, read-out: GI50, MRC-5
Summary of the method: as §1

[5] = system: 25TAG (G4-DNA, hybrid-2, variant of human telomeric sequence); assay: Fluorescence-melting experiments; format: binding; settings: pure ligand 0.4 μM, DNA 0.2 μM
Summary of the method: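 FAM/TAMRA-labelled oligonucleotides were annealed (95 °C, 5 min) at 0.23 μM in target-specific buffer. Final concentrations were 0.2 μM DNA and 1 μM ligand; as-synthesized mixtures were diluted in buffer without further treatment, and pure ligands were run at 0.1–1.0 μM. Melting used a 0.5 °C min⁻¹ ramp with FAM-channel fluorescence. Tm came from first-derivative peaks, and ΔTm was the difference of means from three experiments. ΔTm detection tops out at 36 °C (96 °C).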

SMILES | ΔT m [1] [°C] | GI50 [2] [µM] | GI50 [3] [µM] | selectivity index, A549 with respect to MRC-5 cells ([3]; ratio of GI50 values, 96 h) | GI50 [4] [µM] | ΔTm, 25TAG, pure ligands [5] [°C]
C[n+]1cc(NC(=O)c2ccc3ccc4ccc(C(=O)Nc5cc6ccccc6[n+](C)c5)nc4c3n2)cc2ccccc21 | > 30 |  |  |  |  | 
C[n+]1cccc2cc(C=NNC(=O)c3ccc4ccc5ccc(C(=O)NN=Cc6ccc7c(ccc[n+]7C)c6)nc5c4n3)ccc21.[I-].[I-] [3Ef] |  | 11.2 ± 1.4 | 0.4 ± 0.06 | ~67 | 26.7 ± 2.4 | 
O=C(NN=Cc1ccc(C[n+]2ccccc2)cc1)c1ccc2ccc3ccc(C(=O)NN=Cc4ccc(C[n+]5ccccc5)cc4)nc3c2n1.[Br-].[Br-] [3Ei] |  | 29.7 ± 2 | 3.2 ± 0.6 |  | 59.1 ± 5.5 | > 30

From paper PMC10099395 (Chemistry (Weinheim an Der Bergstrasse, Germany), 2022)
